Test results taken from ChEMBL document CHEMBL3734737, “Synthesis and Evaluation of a Radioiodinated Tracer with Specificity for Poly(ADP-ribose) Polymerase-1 (PARP-1) in Vivo” (J Med Chem, 2015).

tested on: not listed separately; test: Drug level in solid feces of human U87MG-Luc2 cells xenografted CD1 mouse at 0.8 to 1.1 MBq, iv after 30 mins by gamma counting method; type: ADME, organism-based; conditions: in vivo, 0.5 h, TDE = time-dependent effect; call rule not given here
Procedure, shortened: (§1)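 Female 7–11 week CD1 nude mice carrying subcutaneous U87MG-Luc2 flank xenografts (5×10^6 cells; used 21–30 days post-implant) got a tail-vein bolus of 0.8–1.1 MBq [123I]-tracer in 10% EtOH/0.9% saline. They were killed by CO2 at 30 min (n=3). Tissues were fixed in formaldehyde, weighed and gamma counted. Background was subtracted and %ID/g was derived from a dose-stock control.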

SMILES | Drug uptake
O=C(c1ccc([123I])cc1)N1CCN(C(=O)c2cc(Cc3n[nH]c(=O)c4ccccc34)ccc2F)CC1 | tde

tested on: not listed separately; test: Metabolic stability in black-6 mouse plasma assessed as residual compound level at 250 uM incubated for 20 hrs by LC-MS method; type: ADME, cell-free; conditions: read-out: Stability
Procedure, shortened: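 Plasma was taken from EDTA-treated female black-6 mouse blood. Compound (10 μL of 250 μM stock into 50 μL plasma; DMSO <1%) was held at room temperature for 0 or 20 h. It was MeOH-precipitated and measured by LC-MS (SIM) against an internal standard, as % parent relative to a no-plasma control. Three experiments, ± SD.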

SMILES | remaining at 20 h, 250 µM [%]
O=C(c1ccc(I)cc1)N1CCN(C(=O)c2cc(Cc3n[nH]c(=O)c4ccccc34)ccc2F)CC1 | 98

tested on: Brain; test: Drug level in brain of human U87MG-Luc2 cells xenografted CD1 mouse at 0.8 to 1.1 MBq, iv after 30 mins by gamma counting method; type: ADME, organism-based; conditions: in vivo, 0.5 h; procedure, shortened: as §1

SMILES | Drug uptake
O=C(c1ccc([123I])cc1)N1CCN(C(=O)c2cc(Cc3n[nH]c(=O)c4ccccc34)ccc2F)CC1 | Not Active

target: Poly [ADP-ribose] polymerase 1 (Homo sapiens, UniProt P09874); test: Inhibition of PARP1 (unknown origin) incubated for 10 mins using biotinylated NAD+ and activated DNA by colorimetric assay; conditions: not given
Sequence (P09874 whole entry): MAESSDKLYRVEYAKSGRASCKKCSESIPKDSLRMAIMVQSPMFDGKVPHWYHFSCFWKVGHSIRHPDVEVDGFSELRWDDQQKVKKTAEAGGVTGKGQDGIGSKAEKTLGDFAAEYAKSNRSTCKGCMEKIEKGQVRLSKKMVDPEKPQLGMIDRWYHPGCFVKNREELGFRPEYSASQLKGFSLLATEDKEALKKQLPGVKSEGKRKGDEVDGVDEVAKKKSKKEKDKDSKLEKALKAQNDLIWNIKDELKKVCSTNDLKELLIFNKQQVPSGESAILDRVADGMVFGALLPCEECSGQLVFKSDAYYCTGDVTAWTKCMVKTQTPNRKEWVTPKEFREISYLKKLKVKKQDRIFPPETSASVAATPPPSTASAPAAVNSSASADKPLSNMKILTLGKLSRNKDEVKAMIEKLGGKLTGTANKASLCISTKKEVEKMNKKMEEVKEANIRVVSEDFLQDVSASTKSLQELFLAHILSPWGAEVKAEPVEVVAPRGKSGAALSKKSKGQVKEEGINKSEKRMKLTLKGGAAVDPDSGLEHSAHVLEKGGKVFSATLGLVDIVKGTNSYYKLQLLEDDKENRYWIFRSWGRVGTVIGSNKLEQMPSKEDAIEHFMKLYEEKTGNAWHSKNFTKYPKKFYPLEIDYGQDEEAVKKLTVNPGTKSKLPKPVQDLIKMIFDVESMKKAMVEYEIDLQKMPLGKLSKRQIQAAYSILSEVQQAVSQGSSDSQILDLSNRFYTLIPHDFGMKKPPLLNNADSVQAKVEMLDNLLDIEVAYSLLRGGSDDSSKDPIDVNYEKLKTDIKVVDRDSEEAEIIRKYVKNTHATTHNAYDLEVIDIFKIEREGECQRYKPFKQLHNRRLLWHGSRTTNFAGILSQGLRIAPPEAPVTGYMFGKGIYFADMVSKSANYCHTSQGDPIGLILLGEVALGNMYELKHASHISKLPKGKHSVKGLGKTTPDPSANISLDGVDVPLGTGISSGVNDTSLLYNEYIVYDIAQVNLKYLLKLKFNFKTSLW

SMILES | IC50 [nM]
O=C(Cc1cccc(I)c1)N1CCN(C(=O)c2cc(Cc3n[nH]c(=O)c4ccccc34)ccc2F)CC1 | 5.8
COc1ccc(C(=O)N2CCN(C(=O)c3cc(Cc4n[nH]c(=O)c5ccccc45)ccc3F)CC2)cc1I | 17.6
Cc1ccc(C(=O)N2CCN(C(=O)c3cc(Cc4n[nH]c(=O)c5ccccc45)ccc3F)CC2)cc1I | 16.9
O=C(c1cc(Cc2n[nH]c(=O)c3ccccc23)ccc1F)N1CCN(S(=O)(=O)c2ccc(I)cc2)CC1 | 22.6
O=C(COc1ccc(I)cc1)N1CCN(C(=O)c2cc(Cc3n[nH]c(=O)c4ccccc34)ccc2F)CC1 | 3

target: albumin (Homo sapiens, UniProt P02768); test: Protein binding to human serum albumin at 0.5 to 1.5 mg/ml by HPLC method; type: ADME; conditions: read-out: PPB (converted)
Sequence (P02768 whole entry): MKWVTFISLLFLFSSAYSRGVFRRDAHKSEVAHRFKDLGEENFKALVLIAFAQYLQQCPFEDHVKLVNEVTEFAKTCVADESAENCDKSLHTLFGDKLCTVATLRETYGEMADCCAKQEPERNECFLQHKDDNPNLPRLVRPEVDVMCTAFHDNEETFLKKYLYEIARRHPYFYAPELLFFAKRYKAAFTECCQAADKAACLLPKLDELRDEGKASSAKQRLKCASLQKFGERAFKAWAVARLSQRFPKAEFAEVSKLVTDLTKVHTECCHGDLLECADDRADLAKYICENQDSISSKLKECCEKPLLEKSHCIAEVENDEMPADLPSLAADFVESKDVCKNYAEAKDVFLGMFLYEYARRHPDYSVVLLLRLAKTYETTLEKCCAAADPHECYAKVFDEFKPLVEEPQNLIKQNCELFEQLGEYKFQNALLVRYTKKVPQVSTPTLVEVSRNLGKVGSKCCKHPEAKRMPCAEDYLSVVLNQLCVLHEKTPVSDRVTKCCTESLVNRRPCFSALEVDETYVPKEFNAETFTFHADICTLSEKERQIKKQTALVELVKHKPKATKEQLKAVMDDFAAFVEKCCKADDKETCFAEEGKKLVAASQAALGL

SMILES | fraction unbound
O=C(Cc1cccc(I)c1)N1CCN(C(=O)c2cc(Cc3n[nH]c(=O)c4ccccc34)ccc2F)CC1 | 0.025
COC(=O)C1=C(C)NC(C)=C(C(=O)OCCN(C)Cc2ccccc2)C1c1cccc([N+](=O)[O-])c1 (configuration not stated) [NICARDIPINE] | 0.05
CNC(=C[N+](=O)[O-])NCCSCc1csc(CN(C)C)n1 [NIZATIDINE] | 0.65
O=C1CN=C(c2ccccn2)c2cc(Br)ccc2N1 [BROMAZEPAM] | 0.4
COc1ccc(C(=O)N2CCN(C(=O)c3cc(Cc4n[nH]c(=O)c5ccccc45)ccc3F)CC2)cc1I | 0.035
Cc1ccc(C(=O)N2CCN(C(=O)c3cc(Cc4n[nH]c(=O)c5ccccc45)ccc3F)CC2)cc1I | 0.024
O=C(c1ccc(I)cc1)N1CCN(C(=O)c2cc(Cc3n[nH]c(=O)c4ccccc34)ccc2F)CC1 | 0.038
O=C(c1cccc(I)c1)N1CCN(C(=O)c2cc(Cc3n[nH]c(=O)c4ccccc34)ccc2F)CC1 | 0.039
NC(=O)N1c2ccccc2C=Cc2ccccc21 [CARBAMAZEPINE] | 0.25
O=C(c1cc(Cc2n[nH]c(=O)c3ccccc23)ccc1F)N1CCN(S(=O)(=O)c2ccc(I)cc2)CC1 | 0.016
CCCC1O[C@@H]2C[C@H]3[C@@H]4CCC5=CC(=O)C=C[C@]5(C)[C@H]4[C@@H](O)C[C@]3(C)[C@]2(C(=O)CO)O1 (some centres not stated) [BUDESONIDE] | 0.12
O=C(COc1ccc(I)cc1)N1CCN(C(=O)c2cc(Cc3n[nH]c(=O)c4ccccc34)ccc2F)CC1 | 0.019

tested on: not listed separately; test: Drug level in small bowel matter of human U87MG-Luc2 cells xenografted CD1 mouse at 0.8 to 1.1 MBq, iv after 30 mins by gamma counting method; type: ADME, organism-based; conditions: in vivo, 0.5 h; procedure, shortened: as §1

SMILES | Drug uptake
O=C(c1ccc([123I])cc1)N1CCN(C(=O)c2cc(Cc3n[nH]c(=O)c4ccccc34)ccc2F)CC1 | Active

tested on: Liver; test: Drug level in liver of human U87MG-Luc2 cells xenografted CD1 mouse at 0.8 to 1.1 MBq, iv after 30 mins by gamma counting method; type: ADME, organism-based; conditions: in vivo, 0.5 h; procedure, shortened: as §1

SMILES | Drug uptake
O=C(c1ccc([123I])cc1)N1CCN(C(=O)c2cc(Cc3n[nH]c(=O)c4ccccc34)ccc2F)CC1 | Active

tested on: not listed separately; test: Octanol-water partition coefficient, log P of the compound at 0.5 to 1.5 mg/ml by HPLC method; type: physicochemical; conditions: not given
Procedure, shortened: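 Samples of 0.5–1.5 mg/mL in MeCN/PBS were run in triplicate on reverse-phase C18 HPLC. The gradient was PBS/MeCN at 1.0 mL/min, with PBS at pH 4.0, 7.4 and 10.0. Retention times were calibrated against seven standards of known chromatographic hydrophobicity index (CHI) to give non-ionized CHI, from which log P was derived.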

SMILES | logP
O=C(Cc1cccc(I)c1)N1CCN(C(=O)c2cc(Cc3n[nH]c(=O)c4ccccc34)ccc2F)CC1 | 3.13
COc1ccc(C(=O)N2CCN(C(=O)c3cc(Cc4n[nH]c(=O)c5ccccc45)ccc3F)CC2)cc1I | 2.95
Cc1ccc(C(=O)N2CCN(C(=O)c3cc(Cc4n[nH]c(=O)c5ccccc45)ccc3F)CC2)cc1I | 3.23
O=C(c1ccc(I)cc1)N1CCN(C(=O)c2cc(Cc3n[nH]c(=O)c4ccccc34)ccc2F)CC1 | 3
O=C(c1cccc(I)c1)N1CCN(C(=O)c2cc(Cc3n[nH]c(=O)c4ccccc34)ccc2F)CC1 | 2.97
O=C(c1cc(Cc2n[nH]c(=O)c3ccccc23)ccc1F)N1CCN(S(=O)(=O)c2ccc(I)cc2)CC1 | > 3.25
O=C(c1cc(Cc2n[nH]c(=O)c3ccccc23)ccc1F)N1CCN(C(=O)C2CC2)CC1 [OLAPARIB] | 1.95
O=C(COc1ccc(I)cc1)N1CCN(C(=O)c2cc(Cc3n[nH]c(=O)c4ccccc34)ccc2F)CC1 | 3.25

tested on: not listed separately; test: Intrinisc clerarance in human liver microsomes assessed as residual compound level at 60 uM preincubated for 10 mins followed by NADPH addition in KH2PO4 at pH 7.4 by LC-MS method; type: ADME; conditions: read-out: CLH

SMILES | microsomal CLint at 60 µM [µL/min/mg]
O=C(c1ccc(I)cc1)N1CCN(C(=O)c2cc(Cc3n[nH]c(=O)c4ccccc34)ccc2F)CC1 | 85
O=C(c1cc(Cc2n[nH]c(=O)c3ccccc23)ccc1F)N1CCN(C(=O)C2CC2)CC1 [OLAPARIB] | 29
